Laboratory results as given in publication PMC3700807 (Planta medica, 2011).
Converted amounts (≈) assume the structure as drawn.

How the values were obtained:
[1] = tested on: Mycobacterium intracellulare (ATCC 23068); test: Antimicrobial susceptibility assay, M. intracellulare; type: cell-based; settings: Mycobacterium intracellulare
Procedure, shortened: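 Mycobacterium intracellulare (ATCC 23068) was tested by a modified broth susceptibility method, with growth detected in medium containing 5% Alamar Blue. IC50 was fitted against untreated controls from duplicate readings. MIC was taken as the lowest concentration with no detectable growth. For MBC, clear wells were subcultured onto agar and incubated until growth appeared. Ciprofloxacin was included as the drug control in each assay.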

[2] = tested on: methicillin-resistant S aureus (MRSA, ATCC 33591); test: Antimicrobial susceptibility assay, MRSA; type: cell-based, Staphylococcus aureus; settings: Staphylococcus aureus, ATCC33591|MRSA
Procedure, shortened: (§1)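 Bacteria were tested by a modified CLSI broth-dilution method, with growth read as optical density. Ciprofloxacin was the drug control in each assay. IC50 (50% inhibition relative to controls) was fitted from duplicate readings. MIC is the lowest concentration with no detectable growth. For MBC, 5 μL from each clear well was transferred to agar and incubated until growth appeared.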

[3] = tested on: Staphylococcus aureus (ATCC 29213); test: Antimicrobial susceptibility assay, S. aureus; type: cell-based; settings: Staphylococcus aureus
Procedure, shortened: as §1

[4] = tested on: Leishmania donovani axenic amastigotes; test: Antileishmanial assay, axenic amastigotes; type: cell-based; settings: for IC90: Leishmania donovani, 72 h, read-out: Leishmania donovani Axenic Amastigotes IC90; for Leishmania donovani Axenic Amastigotes IC50: 37 °C, 72 hours, mean ± S.D. of three observations
[5] = Cytotoxicity to PMA transformed THP1 cells; type: cell-based; settings: human
[6] = tested on: Leishmania donovani promastigotes; test: Antileishmanial assay, promastigotes; type: cell-based; settings: for IC90: Leishmania donovani, 72 h, read-out: Leishmania donovani Promastigotes IC90; for Leishmania donovani Promastigotes IC50: 26 °C, 72 hours, mean ± S.D. of three observations
[7] = tested on: Leishmania donovani amastigotes in THP1 macrophage cultures; test: Antileishmanial macrophage-amastigote assay; type: cell-based; settings: Leishmania donovani, THP-1, read-out: Leishmania donovani Macrophage-Amastigotes IC50, amastigotes in THP1 macrophage cultures; mean ± S.D. of three observations
[8] = tested on: Plasmodium falciparum W2 (chloroquine-resistant clone); settings: data reported previously; cited from earlier work
[9] = tested on: Plasmodium falciparum D6 (chloroquine-sensitive clone); settings: data reported previously; cited from earlier work
VERO cells = VERO cells cytotoxicity; data reported previously; cited from earlier work
[10] = quoted as basis for basifying to pH 11; no reference given; cited from earlier work
[11] = tested on: Plasmodium falciparum W2 (chloroquine-resistant clone); test: In vitro antiplasmodial assay; type: cell-based; settings: Plasmodium falciparum, W2, read-out: P. falciparum W2 IC50
[12] = tested on: Plasmodium falciparum D6 (chloroquine-sensitive clone); test: In vitro antiplasmodial assay; type: cell-based; settings: Plasmodium falciparum, D6, read-out: P. falciparum D6 IC50

With `O=C(O)c1cn(C2CC2)c2cc(N3CCNCC3)c(F)cc2c1=O` [Ciprofloxacin, reference compound] the IC50 ([1]; ATCC23068, read-out: M. intracellulare IC50) was 0.25 µg/mL (≈ 0.754 µM), the MBC ([1]; ATCC23068, read-out: M. intracellulare MBC) was > 20 µg/mL and the MIC ([1]; ATCC23068, read-out: M. intracellulare MIC) was 0.5 µg/mL (≈ 1.51 µM). For the same compound, the IC50 ([2]; read-out: MRSA IC50) was 0.08 µg/mL (≈ 0.241 µM), the MBC ([2]; read-out: MRSA MBC) was 1 µg/mL (≈ 3.02 µM) and the MIC ([2]; read-out: MRSA MIC) was 0.25 µg/mL (≈ 0.754 µM). The IC50 ([3]; ATCC29213, read-out: S. aureus IC50) was 0.1 µg/mL (≈ 0.302 µM) and the MBC ([3]; ATCC29213, read-out: S. aureus MBC) was > 20 µg/mL.
In the case of `C[C@@H]1N[C@H](CCCCCCCCCCc2cc(CCCCCCCCCC[C@H]3CC[C@@H](O)[C@@H](C)N3)c[n+]3c2CCC3)CC[C@H]1O` [Compound 5, isoprosopilosidine], the IC90 [4] is reported as 24.8 ± 3.7 µg/mL, the IC50 ([5]; PMA transformed THP1 cells) is reported as 7.92 ± 1.22 µg/mL and the IC90 ([5]; PMA transformed THP1 cells) is reported as 19 µg/mL. It also gave an IC90 [6] of 4.52 ± 0.74 µg/mL and an IC50 [7] of 5.87 ± 0.76 µg/mL.
For `C[C@H]1N[C@@H](CCCCCCCCCCC2=C[C@@H](CCCCCCCCCC[C@H]3CC[C@@H](O)[C@@H](C)N3)[C@@H]3CCCN3C2)CC[C@H]1O` [Compound 6, juliprosopine], the “Leishmania donovani Axenic Amastigotes IC50” value [4] is given as 1.92 ± 0.19 µg/mL, the IC90 [4] is given as 6.25 ± 0.47 µg/mL (≈ 9.92 µM) and the “P. falciparum W2 IC50” value [8] is given as 0.38 ± 0.05 µg/mL. The “P. falciparum D6 IC50” value [9] was 0.22 ± 0.025 µg/mL, the “VERO IC50” value (VERO cells) was 5 µg/mL and the IC50 [5] was 3.43 ± 0.32 µg/mL (≈ 5.44 µM). For the same compound, the IC90 [5] was 7.89 ± 1.2 µg/mL (≈ 12.5 µM), the “Leishmania donovani Promastigotes IC50” value [6] was 0.29 ± 0.05 µg/mL and the IC90 [6] was 1.14 ± 0.21 µg/mL (≈ 1.81 µM).
In the case of `NCCc1c[nH]c2ccccc12` [tryptamine], the pKa [10] is listed as 10.2.
`CCN(CC)CCCC(C)Nc1ccnc2cc(Cl)ccc12` (stereo not shown) [Chloroquine] gave an IC50 [11] of 0.14 µg/mL (≈ 0.438 µM) and an IC50 [12] of 0.017 µg/mL (≈ 0.0531 µM).
For `C[C@@H]1N[C@H](CCCCCCCCCCC2=C[C@@H](CCCCCCCCCC[C@@H]3CC[C@@H](O)[C@H](C)N3)[C@@H]3CCCN3C2)CC[C@H]1O` [Compound 3, prosopilosine], the “Leishmania donovani Axenic Amastigotes IC50” value [4] was 0.98 ± 0.12 µg/mL, the IC90 [4] was 6.49 ± 0.84 µg/mL (≈ 10.3 µM) and the IC50 [5] was 2.33 ± 0.51 µg/mL (≈ 3.7 µM). For the same compound, the IC90 [5] was 3.89 ± 0.51 µg/mL (≈ 6.17 µM), the “Leishmania donovani Promastigotes IC50” value [6] was 0.17 ± 0.05 µg/mL and the IC90 [6] was 6.33 ± 1.07 µg/mL (≈ 10 µM).
